Paper PMC6166782 (Science signaling, 2018)
Where two headings read alike, the source gives them in different places. One block for each compound: values may come before it.

Key:
pHsp72 [1] = molecular target: T1, pHsp72 (Homo sapiens, UniProt P0DMV8, T66S); experiment: Isothermal titration calorimetry, nucleotide binding to pHsp72; settings: ITC; ratio of Kd
Target sequence in this assay (P0DMV8 2-641 T66S): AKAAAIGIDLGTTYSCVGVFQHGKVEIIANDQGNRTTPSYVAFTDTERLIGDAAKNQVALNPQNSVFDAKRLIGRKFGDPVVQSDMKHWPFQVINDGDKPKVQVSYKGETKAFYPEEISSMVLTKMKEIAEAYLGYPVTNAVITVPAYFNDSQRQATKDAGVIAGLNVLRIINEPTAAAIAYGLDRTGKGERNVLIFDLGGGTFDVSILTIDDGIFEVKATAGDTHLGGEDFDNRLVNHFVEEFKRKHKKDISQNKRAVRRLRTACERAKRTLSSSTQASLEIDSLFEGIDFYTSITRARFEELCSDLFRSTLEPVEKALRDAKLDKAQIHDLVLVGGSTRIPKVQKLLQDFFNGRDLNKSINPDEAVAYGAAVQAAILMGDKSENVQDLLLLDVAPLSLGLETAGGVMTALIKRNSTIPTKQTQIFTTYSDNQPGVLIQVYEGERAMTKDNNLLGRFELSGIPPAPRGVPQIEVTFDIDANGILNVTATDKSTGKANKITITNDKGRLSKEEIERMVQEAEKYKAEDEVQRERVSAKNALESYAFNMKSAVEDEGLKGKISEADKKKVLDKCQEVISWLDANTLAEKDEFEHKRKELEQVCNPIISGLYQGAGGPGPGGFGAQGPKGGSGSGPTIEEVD

pHsp72 [2] = molecular target: T1, pHsp72; experiment: Kinetics of substrate peptide release, pHsp72; format: biochemical; settings: pH 7.5, read-out: koff, excess of unlabeled peptide (ADP state)
How it was run: (§1)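 50 μM Hsp72 (pS66 or unphosphorylated) was pre-equilibrated at room temperature with F-NR and 125 μM ADP in Hepes–KOH pH 7.5 buffer with 10 mM MgCl₂. ADP state: 40 nM F-NR for over 5 h, then 150 μM unlabelled NR. ATP state: 20 nM F-NR, then 2 mM ATP plus 150 μM unlabelled peptide, read every 30 s for 4000 s (mean ± SEM, five assays). FP at 25°C; koff was fitted.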
Target sequence in this assay (P0DMV8 whole entry T66S): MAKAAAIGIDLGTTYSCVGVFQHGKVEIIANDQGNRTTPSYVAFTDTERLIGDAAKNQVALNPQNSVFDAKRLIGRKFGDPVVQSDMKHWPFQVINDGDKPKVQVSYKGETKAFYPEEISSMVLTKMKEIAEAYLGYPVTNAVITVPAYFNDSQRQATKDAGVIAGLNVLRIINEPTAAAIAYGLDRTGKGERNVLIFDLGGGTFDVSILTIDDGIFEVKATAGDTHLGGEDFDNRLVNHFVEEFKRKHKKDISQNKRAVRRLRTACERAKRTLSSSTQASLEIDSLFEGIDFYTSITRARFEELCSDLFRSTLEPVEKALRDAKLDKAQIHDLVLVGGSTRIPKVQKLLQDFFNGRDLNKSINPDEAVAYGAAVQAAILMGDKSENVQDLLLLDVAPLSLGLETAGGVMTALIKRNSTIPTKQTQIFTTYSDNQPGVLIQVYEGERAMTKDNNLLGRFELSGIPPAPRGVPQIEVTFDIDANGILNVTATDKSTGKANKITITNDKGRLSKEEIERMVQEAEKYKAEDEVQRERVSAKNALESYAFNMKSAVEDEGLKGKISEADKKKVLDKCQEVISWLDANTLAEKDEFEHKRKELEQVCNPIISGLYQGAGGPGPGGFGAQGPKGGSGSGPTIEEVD

pHsp72 [3] = molecular target: T1, pHsp72; experiment: Peptide release kinetics in the presence of Hsp110, pHsp72; format: biochemical; settings: read-out: koff, ATP, excess of unlabeled peptide, Hsp110
How it was run: (§2)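 50 μM pS66 or unphosphorylated Hsp72 was equilibrated for several hours at room temperature with 20 nM F-NR and 125 μM ADP in Hepes–KOH pH 7.5 buffer (10 mM MgCl₂, 2 mM DTT). ATP was then added to 2 mM final, with 150 μM unlabelled peptide and 125 μM Hsp110. FP (ex 490/em 535 nm, 25°C) was read every 30 s for 4000 s. koff given as mean ± SEM of six experiments.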
Target sequence in this assay (P0DMV8 whole entry T66S): as above

unphosphorylated Hsp72 [4] = molecular target: T2, unphosphorylated Hsp72 (Homo sapiens, UniProt P0DMV8); experiment: Kinetics of substrate peptide release, unphosphorylated Hsp72; format: biochemical; settings: pH 7.5, read-out: koff, excess of unlabeled peptide (ADP state)
How it was run: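 Hsp72 (50 μM) preloaded at room temperature with F-NR in 125 μM ADP, Buffer A (25 mM Hepes-KOH pH 7.5, 150 mM KCl, 10 mM MgCl₂, 2 mM DTT). ADP state: 40 nM F-NR, >5 h, then chased with 150 μM unlabelled NR. ATP state: 20 nM F-NR, then 2 mM ATP plus 150 μM unlabelled peptide. FP read over time at 25°C; koff fitted. Mean ± SEM, four (ADP) or five (ATP) runs.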
Target sequence in this assay (P0DMV8 whole entry): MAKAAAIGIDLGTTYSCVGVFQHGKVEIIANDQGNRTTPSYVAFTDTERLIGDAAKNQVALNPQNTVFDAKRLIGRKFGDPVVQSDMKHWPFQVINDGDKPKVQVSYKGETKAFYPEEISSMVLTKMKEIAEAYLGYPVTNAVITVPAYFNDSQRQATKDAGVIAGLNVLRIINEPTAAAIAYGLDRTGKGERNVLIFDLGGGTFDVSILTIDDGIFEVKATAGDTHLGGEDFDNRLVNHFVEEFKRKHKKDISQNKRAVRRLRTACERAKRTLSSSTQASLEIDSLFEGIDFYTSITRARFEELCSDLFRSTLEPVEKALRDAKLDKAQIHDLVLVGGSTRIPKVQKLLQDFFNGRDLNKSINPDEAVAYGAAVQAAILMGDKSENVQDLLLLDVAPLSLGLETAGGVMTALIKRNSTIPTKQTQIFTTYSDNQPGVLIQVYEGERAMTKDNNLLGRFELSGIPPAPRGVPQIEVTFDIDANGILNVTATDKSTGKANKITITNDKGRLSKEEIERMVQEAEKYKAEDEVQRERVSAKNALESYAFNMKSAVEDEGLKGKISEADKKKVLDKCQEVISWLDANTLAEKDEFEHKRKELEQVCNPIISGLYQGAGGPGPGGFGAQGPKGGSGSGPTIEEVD

unphosphorylated Hsp72 [5] = molecular target: T2, unphosphorylated Hsp72; experiment: Peptide release kinetics in the presence of Hsp110, unphosphorylated Hsp72; format: biochemical; settings: read-out: koff, ATP, excess of unlabeled peptide, Hsp110
How it was run: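 Unphosphorylated Hsp72 (50 μM) equilibrated for several hours at room temperature with 20 nM F-NR and 125 μM ADP in Buffer A (pH 7.5, 150 mM KCl, 10 mM MgCl₂). Release triggered by 2 mM ATP (final) with 150 μM unlabelled peptide and 125 μM His-tagged, E. coli-expressed Hsp110. FP (ex 490/em 535 nm, 25°C) every 30 s for 4000 s; koff fitted. Mean ± SEM, six experiments.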
Target sequence in this assay (P0DMV8 whole entry): as above

unphosphorylated Hsp72 [6] = molecular target: T2, unphosphorylated Hsp72; experiment: Fluorescence polarization peptide binding, unphosphorylated Hsp72
How it was run: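 Unphosphorylated Hsp72 serially diluted in Buffer A (pH 7.5, 10 mM MgCl₂). ADP state: 125 μM ADP plus 20 nM F-NR, several hours at room temperature to equilibrium. ATP state: 2 mM ATP for 2 min, then 20 nM F-NR, read after 10 min. FP at 25°C, ex 490/em 535 nm. Kd from one-site nonlinear fit; ATP Kd divided by ADP Kd.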
Target sequence in this assay (P0DMV8 whole entry): as above

pHsp72 [7] = molecular target: T1, pHsp72; experiment: ATP mediated substrate release assay, pHsp72; format: biochemical; settings: 100 μM VER-155008, 2 mM ATP; Fig. S7, C to E; protein form not given
How it was run: (§3)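 Full-length Hsp72 (unphosphorylated, or pSer66 genetically encoded in E. coli) at 50 μM was equilibrated at room temperature for several hours with 20 nM F-NR or F-ALLQ peptide and 125 μM ADP in Buffer A (Hepes-KOH pH 7.5, 10 mM MgCl₂, 2 mM DTT). ATP was added to 2 mM final, with 100 μM VER-155008 included. FP (ex 490/em 535 nm, 25°C) was read before ATP, then every 30 s for 4000 s.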
Target sequence in this assay (P0DMV8 2-641 T66S): as the sequence (P0DMV8 2-641 T66S) above

spindle assembly = settings: ref [9]; cited from earlier work
unphosphorylated Hsp72 [8] = molecular target: T2, unphosphorylated Hsp72; experiment: ATP mediated substrate release assay, unphosphorylated Hsp72; format: biochemical; settings: 100 μM VER-155008, 2 mM ATP; Fig. S7, C to E
How it was run: as §3
Target sequence in this assay (P0DMV8 2-641): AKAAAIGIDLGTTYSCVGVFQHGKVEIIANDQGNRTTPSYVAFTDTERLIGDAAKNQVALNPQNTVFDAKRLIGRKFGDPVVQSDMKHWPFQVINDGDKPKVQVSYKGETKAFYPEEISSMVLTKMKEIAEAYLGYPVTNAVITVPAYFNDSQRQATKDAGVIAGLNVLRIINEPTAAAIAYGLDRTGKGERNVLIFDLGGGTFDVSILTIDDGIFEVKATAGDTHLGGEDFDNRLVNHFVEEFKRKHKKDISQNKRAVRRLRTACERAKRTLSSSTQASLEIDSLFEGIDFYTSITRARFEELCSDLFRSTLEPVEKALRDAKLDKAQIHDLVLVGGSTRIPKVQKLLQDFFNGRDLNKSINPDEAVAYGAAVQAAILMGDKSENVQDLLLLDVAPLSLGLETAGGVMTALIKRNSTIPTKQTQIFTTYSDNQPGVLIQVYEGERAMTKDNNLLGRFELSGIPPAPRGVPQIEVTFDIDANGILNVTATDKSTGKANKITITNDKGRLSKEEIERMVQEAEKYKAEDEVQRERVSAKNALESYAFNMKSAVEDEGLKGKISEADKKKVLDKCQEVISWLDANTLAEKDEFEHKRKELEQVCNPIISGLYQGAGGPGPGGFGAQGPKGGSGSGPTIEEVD

[9] = molecular target: fluorescein-labeled NR peptide (F-NR); experiment: fluorescence polarisation
[10] = molecular target: fluorescein-labeled NR peptide (F-NR); experiment: fluorescence polarisation; remark: listed apart in the source
mitotic spindle = settings: ref [9]; cited from earlier work
[11] = tested on: spindle poles, HeLa cells; experiment: FRAP of GFP-Hsp72 at spindle poles; format: cell-based; settings: one spindle pole bleached; average of 4-5 cells from 2 experiments
pHsp72 [12] = experiment: Kinetics of substrate peptide release, pHsp72; format: biochemical
How it was run: as §1

pHsp72 [13] = experiment: Peptide release kinetics in the presence of Hsp110, pHsp72; format: biochemical; settings: ATP, Hsp110 and unlabeled substrate peptide
How it was run: as §2

Chain of Heat shock protein 72 (Hsp72), unphosphorylated, full-length (P0DMV8 whole entry): as the sequence (P0DMV8 whole entry) above

fold tighter nucleotide binding, pHsp72 vs unphosphorylated Hsp72 (pHsp72 [1]): ten times more tightly
Compound: Nc1ncnc2c1ncn2[C@@H]1O[C@H](COP(=O)(O)OP(=O)(O)O)[C@@H](O)[C@H]1O [ADP, adenosine diphosphate]

fold tighter nucleotide binding, pHsp72 vs unphosphorylated Hsp72 (pHsp72 [1]): 3.6 fold
Compound: Nc1ncnc2c1ncn2[C@@H]1O[C@H](COP(=O)(O)OP(=O)(O)NP(=O)(O)O)[C@@H](O)[C@H]1O [AMP-PNP, adenylyl-imidodiphosphate]

fold tighter nucleotide binding, pHsp72 vs unphosphorylated Hsp72 (pHsp72 [1]): twice as tightly
Compound: Nc1ncnc2c1ncn2[C@@H]1O[C@H](COP(=O)(O)OP(=O)(O)OP(=O)(O)O)[C@@H](O)[C@H]1O [ATP, adenosine triphosphate]

koff (pHsp72 [2]): 0.00079 ± 3e-05 s⁻¹
koff (pHsp72 [3]): 0.0252 ± 0.0017 s⁻¹
koff (unphosphorylated Hsp72 [4]): 0.00123 ± 4e-05 s⁻¹
koff (unphosphorylated Hsp72 [5]): 0.0673 ± 0.0077 s⁻¹
factor by which ATP weakened peptide interaction vs ADP (unphosphorylated Hsp72 [6]; unphosphorylated Hsp72, ATP vs ADP, ratio of Kd): 40
Compound: CC(C)C[C@H](NC(=O)[C@H](CCCNC(=N)N)NC(=O)[C@H](CC(N)=O)NC(=O)c1ccc2c(c1)C(=O)OC21c2ccc(O)cc2Oc2cc(O)ccc21)C(=O)N[C@@H](CC(C)C)C(=O)N[C@@H](CC(C)C)C(=O)N[C@H](C(=O)NCC(=O)O)[C@@H](C)O [F-NR]

increase of ATP-mediated rate of release of substrate peptide (pHsp72 [7]): ~ 2.6
fold reduction of ATP substrate release rate (unphosphorylated Hsp72 [8]): ~ 8.6 fold
Compound: N#Cc1ccc(COC[C@H]2O[C@@H](n3c(NCc4ccc(Cl)c(Cl)c4)nc4c(N)ncnc43)[C@H](O)[C@@H]2O)cc1 [VER-155008]
effect on spindle assembly (spindle assembly): disrupted spindle assembly
effect on binding of peptide substrate (unphosphorylated Hsp72 [6]; 100 μM VER-155008, DMSO control, Fig. S7, form of Hsp72 not stated): did not affect the binding of peptide substrate

Compound: Heat shock protein 72 (Hsp72), unphosphorylated, full-length (from UniProt P0DMV8 1-641) (natural protein)
Kd [9]: 3.95 µM
Kd [10]: 157 µM

Compound: T66A
effect on spindle assembly (spindle assembly): causes defects in spindle assembly
localization to the spindle (mitotic spindle): did not localize to the spindle

Compound: T66E
effect on spindle assembly (spindle assembly): can rescue the defects in spindle assembly due to NEK6 depletion
FRAP recovery [11]: very little recovery

Compound: pHsp72: full-length Hsp72 with incorporation of pSer^66
times slower peptide release rate, pHsp72 vs unphosphorylated (pHsp72 [12]; ADP state): ~ 1.5 times
times slower peptide release rate, pHsp72 vs unphosphorylated (pHsp72 [12]; ATP state): ~ 8 times
fold slower peptide release rate, pHsp72 vs Hsp72, in presence of Hsp110 (pHsp72 [13]): ~ 2.7 fold

Compound: pSer^66-Hsp72 (pHsp72), full-length, with genetically encoded phosphoserine at position 66 (from UniProt P0DMV8 1-641) (natural protein)
Kd [10]: 27.6 µM
